Assay results published in the RNAGym collection of RNA variant scans (doi:10.1101/gad.245936.114).
Fewer inactive variants are shown than the library holds.

B1: tRNA (parent)
chain: CUCUCGGUAGCCAAGUUGGUUUAAGGCGCAAGACUUUAAUUUAUCACUACGAAAUCUUGAGAUCGGGCGUUCGACUCGCCCCCGGGAGAUUUUUUCCUCGAGCAA

Variants of: B1
Assay: nonsense suppression (GFP-seq) (ratio to wild type); higher = more function; SUP4oc tRNA, yeast GFP reporter sort-seq
Procedure, shortened: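 Nonsense suppression (GFPSEQ) is the median GFP/RFP ratio of each sorting bin, weighted by the variant's estimated share of cells in that bin and expressed relative to the unmutated parent tRNA. Yeast strains carried genome-integrated variants of an ochre-suppressor tRNA from a library with ~3% random mutations, plus a galactose-driven GFP ochre reporter and RFP, and were grown in raffinose/galactose medium containing 80 mg/L adenine. Cells were sorted into GFP/RFP bins, each bin was Illumina-sequenced (phred ≥30), and variants were kept only with ≥100 reads and ≥30 cells.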

Row | Variant | nonsense suppression
1 | U22A G28U A54U U70G A87C | ≤ 0.026
2 | A23G A60G | 0.0474
3 | A23G A60C | 0.241
4 | A23G G84U G86U | ≤ 0.026
5 | A23U U63A | 0.207
6 | U22A G25U | 0.0283
7 | U22C C34G G88A | ≤ 0.026
8 | U22C U76C | 1.02
9 | A23G C56A U63G | ≤ 0.026
10 | A24C A74C | 0.0915
11 | A23U G65C C72A | ≤ 0.026
12 | U22A G78A | 0.283
13 | U22G A87G | 0.886
14 | A24C A60U U63A | 0.112
15 | A23G G61C | 0.113
16 | A24C C68U | 0.765
17 | A23U G86A | ≤ 0.026
18 | U22C G78C | 0.195
19 | A23C U35G | ≤ 0.026
20 | U22C A33U | 0.202
21 | U22G U55C U57A G65A | ≤ 0.026

Row | Variant | nonsense suppression
22 | A24C A30U | 0.11
23 | U22G G78A | 0.173
24 | U22G G78U | 0.112
25 | U22G G78C | 0.0318
26 | A24C C79U | 0.209
27 | U22C A24C | 1.01
28 | U22C U63C C68U | 0.0629
29 | A24C G26A A30U C80G C81G | ≤ 0.026
30 | A23G G67U | ≤ 0.026
31 | U22G A31U U63C U71A | ≤ 0.026
32 | A24C A54G | 0.0609
33 | A24C A54C | 0.198
34 | A23U C56G U70C | ≤ 0.026
35 | A23G A24C C34U C72A A89U | ≤ 0.026
36 | A23G A54U | 0.0263
37 | A24C A30U A54C U58G C75A | 0.783
38 | U22G G25U G66A A89G | ≤ 0.026
39 | U22G G73A | 0.854
40 | A23U C34U U35G | ≤ 0.026
41 | U22G A54U | 1.12
42 | U22C G25C | 0.0473

Row | Variant | nonsense suppression
43 | A23U A60G | 0.0537
44 | A23C C34U G78U | ≤ 0.026
45 | U22C C29U G61A | 0.386
46 | A23C G59C G61A | ≤ 0.026
47 | A23C G59C G61C | ≤ 0.026
48 | A23U A62C | ≤ 0.026
49 | A23U A31G | ≤ 0.026
50 | A23G U70C | ≤ 0.026
51 | U22A G73A | 0.325
52 | A23U C75A | ≤ 0.026
53 | A23C G25A | ≤ 0.026
54 | A24C C83U | 0.383
55 | A23U G78U | 0.0382
56 | U22C U70C G73A | ≤ 0.026
57 | A23C U57C | ≤ 0.026
58 | A24C G25C A62U | ≤ 0.026
59 | A23G G67A C80A | ≤ 0.026
60 | U22C | 1
61 | U22G | 0.989
62 | A24C C29U | 0.751
63 | U22A G28A | 1.14

Row | Variant | nonsense suppression
64 | U22G G85U | 0.796
65 | A23C G88A | ≤ 0.026
66 | U22A G61C | 0.203
67 | U22C A33G G59A | ≤ 0.026
68 | U22C G61A C79U | 0.197
69 | A24C C64G | ≤ 0.026
70 | A23C C82G | ≤ 0.026
71 | A24C G25U | ≤ 0.026
72 | A23G C68U | 0.182
73 | U22G A60C | 0.175
74 | U22G U55C G65C C80U | ≤ 0.026
75 | U22C U63C | 1.2
76 | U22G C75U | 0.981
77 | U22G C75A | 0.927
78 | U22C A31G A74C | ≤ 0.026
79 | A24C C34G C56U | ≤ 0.026
80 | A23G C56A C64G A74C | ≤ 0.026
81 | U22G A31U | 0.0872
82 | A23U G28C | ≤ 0.026
83 | A23U G65A | ≤ 0.026
84 | U22G G78U G85A | 0.788
